The test system of assay [1] is Mycobacterium tuberculosis. Nature of the assay: Antimycobacterial activity against Mycobacterium tuberculosis H37Rv after 3 to 4 weeks by microplate alamar blue assay. The assay is classed as functional.
Assay [2] can be described thus: Selectivity index, ratio of IC50 for human HFF cells to MIC for Mycobacterium tuberculosis H37Rv. The format is functional. In a few lines: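 SI computed as IC50 on HFF cells (24 h MTT) divided by MIC against M. tuberculosis H37Rv (3–4 week microdilution, […]).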
The subject of another assay is HFF. Nature of the assay: Cytotoxicity against human HFF cells after 24 hrs by MTT assay. The assay is classed as cell-based. In a few lines:
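Human foreskin fibroblasts in DMEM with 10% FCS exposed to test material for 24 h at 37 °C in CO2 incubator. MTT then added, 3 h further at 37 °C. Formazan read at 565 nm; percent cytotoxicity relative to untreated cells, reported as IC50.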

This note sets out measurements from ChEMBL document CHEMBL1687874, “Anti-tubercular agents. Part 6: synthesis and antimycobacterial activity of novel arylsulfonamido conjugated oxazolidinones” (Eur J Med Chem, 2011).

In brackets after ≈: the same amount, converted by molar mass. A value given as a limit tells only on which side of the number the result lay.

In assay [1], `CN1C(NC[C@H]2CN(c3ccc(N4CCSCC4)c(F)c3)C(=O)O2)=NS(=O)(=O)c2ccccc21` registered an MIC of more than 6.25 µg/mL. For the compound `CC(=O)NC[C@H]1CN(c2ccc(N3CCN(C4=NS(=O)(=O)c5ccccc5N4C)CC3)c(F)c2)C(=O)O1`, in assay [2], the “Selectivity Index” value was more than 100. The IC50 in the assay on HFF was more than 100 µM. The compound also gave an MIC in assay [1] of 1 µg/mL (≈ 1.88 µM). In the same order, the values of `CCN1C(N2CCN(c3ccc(N4C[C@H](CNC(C)=O)OC4=O)cc3F)CC2)=NS(=O)(=O)c2ccccc21` are more than 50, more than 50 µM and 1 µg/mL (≈ 1.84 µM).

As to `O=C1O[C@@H](CNS(=O)(=O)c2ccc(Cl)cc2)CN1c1ccc(N2CCOCC2)c(F)c1`, in assay [1], the MIC was more than 6.25 µg/mL. The same measure, in the same setting: as for `O=C(/C=C/c1ccc(-c2ccc(Cl)cc2)o1)N1CCN(c2ccc(N3C[C@H](CNC4=NS(=O)(=O)c5ccccc5N4c4ccccc4)OC3=O)cc2F)CC1`, the figure is more than 6.25 µg/mL; as for `CCN1C(NC[C@H]2CN(c3ccc(N4CCOCC4)c(F)c3)C(=O)O2)=NS(=O)(=O)c2ccccc21`, more than 6.25 µg/mL; as for `CN1C(NC[C@H]2CN(c3ccc(N4CCOCC4)c(F)c3)C(=O)O2)=NS(=O)(=O)c2ccccc21`, more than 6.25 µg/mL. On the same count and under the same terms, with `CCN1C(NC[C@H]2CN(c3ccc(N4CCN(C(=O)/C=C/c5ccc(-c6ccc(Cl)cc6)o5)CC4)c(F)c3)C(=O)O2)=NS(=O)(=O)c2ccccc21` the figure was more than 6.25 µg/mL; with `O=C1O[C@@H](CNC2=NS(=O)(=O)c3ccccc3N2c2ccccc2)CN1c1ccc(N2CCSCC2)c(F)c1`, more than 6.25 µg/mL. `CC(=O)NC[C@H]1CN(c2ccc(N3CCOCC3)c(F)c2)C(=O)O1` [LINEZOLID]: the MIC in assay [1] is 2 µg/mL (≈ 5.93 µM). For `CO[C@H]1/C=C/O[C@@]2(C)Oc3c(C)c(O)c4c(O)c(c(/C=N/N5CCN(C)CC5)c(O)c4c3C2=O)NC(=O)/C(C)=C\C=C\[C@H](C)[C@H](O)[C@@H](C)[C@@H](O)[C@@H](C)[C@H](OC(C)=O)[C@@H]1C` [RIFAMPIN], it took 0.12 µg/mL (≈ 0.146 µM) to inhibit growth in assay [1] (MIC). Still for that read-out and setting: with `CCN1C(NC[C@H]2CN(c3ccc(N4CCSCC4)c(F)c3)C(=O)O2)=NS(=O)(=O)c2ccccc21` the figure was more than 6.25 µg/mL; with `O=C1O[C@@H](CNC2=NS(=O)(=O)c3ccccc3N2c2ccccc2)CN1c1ccc(N2CCOCC2)c(F)c1`, more than 6.25 µg/mL. Compound `CN1C(NC[C@H]2CN(c3ccc(N4CCN(C(=O)/C=C/c5ccc(-c6ccc(Cl)cc6)o5)CC4)c(F)c3)C(=O)O2)=NS(=O)(=O)c2ccccc21` returned an MIC in assay [1] of more than 6.25 µg/mL.

Consider `O=C1O[C@@H](CNS(=O)(=O)c2ccc(F)cc2)CN1c1ccc(N2CCOCC2)c(F)c1`, for which, in assay [2], the “Selectivity Index” value is recorded as more than 100. This compound also displayed an IC50 in the assay with HFF of more than 100 µM. The same compound gave an MIC in assay [1] of 1 µg/mL (≈ 2.21 µM). On to `CC(=O)NC[C@H]1CN(c2ccc(N3CCN(C4=NS(=O)(=O)c5ccccc5N4c4ccccc4)CC3)c(F)c2)C(=O)O1`, for which the “Selectivity Index” value in assay [2] was more than 8. The same compound gave an IC50 in the assay with HFF of more than 50 µM. In assay [1], this compound returned an MIC of 6.25 µg/mL (≈ 10.5 µM). Compound `Cc1ccc(S(=O)(=O)NC[C@H]2CN(c3ccc(N4CCOCC4)c(F)c3)C(=O)O2)cc1` returned an MIC in assay [1] of more than 6.25 µg/mL. Regarding `O=C1O[C@@H](CNS(=O)(=O)c2ccccc2)CN1c1ccc(N2CCOCC2)c(F)c1`, in assay [1], the MIC was more than 6.25 µg/mL.
